Activity calls are given as the source filed them. The calls are words filed in the database; no cut-off is given here.
Legend:
[1] = test system: Vesicular stomatitis virus; test: Antiviral activity against Vesicular stomatitis virus infected in HeLa cells assessed as inhibition of virus-induced cytopathogenicity; format: functional, organism-based
Summary of the method: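 HeLa cell monolayers (confluent) were infected with 100 CCID50 of VSV in the presence of serial compound concentrations. Viral cytopathicity was read when complete in untreated infected controls. EC50 is the concentration that reduced virus-induced cytopathogenicity by 50%.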

Felid alphaherpesvirus 1 = test: Antiviral activity against Feline herpesvirus 1 infected in HEL cells assessed as inhibition of virus-induced cytopathogenicity; format: functional, organism-based; details: for EC50: Felid alphaherpesvirus 1, HEL
Summary of the method: (§1)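 Confluent host-cell monolayers in 96-well plates were inoculated with 100 CCID₅₀ of virus while exposed to a range of test compound concentrations. Cytopathic effect was scored once it was complete in untreated infected controls. EC₅₀ is the concentration that reduces virus-induced cytopathogenicity by 50%.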

Human alphaherpesvirus 1 = test: Antiviral activity against HSV-1 infected in HEL cells assessed as inhibition of virus-induced cytopathogenicity; format: functional, organism-based; summary of the method: as §1
CCRF-CEM = test: Cytostatic activity against human CEM cells assessed as inhibition of proliferation after 72 hrs by Coulter cell counting method; format: functional, cell-based
Summary of the method: (§2)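 (5–7.5) × 10⁴ tumor cells per well were exposed to test compound at 37 °C in humidified CO₂. Incubation ran 48 h for L1210 and 72 h for CEM and HeLa. Cells were then counted in a Coulter counter. IC₅₀ is the concentration that inhibits cell proliferation by 50%.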

L1210 = test: Cytostatic activity against mouse L1210 cells assessed as inhibition of proliferation after 48 hrs by Coulter cell counting method; format: functional, cell-based; details: L1210, 48 h; summary of the method: as §2
HeLa = test: Cytostatic activity against human HeLa cells assessed as inhibition of proliferation after 72 hrs by Coulter cell counting method; format: functional, cell-based; summary of the method: as §2
[2] = Cytotoxicity against feline CRFK cells assessed as reduction in cell viability by MTS assay; format: cell-based, Felis catus; details: cat
Summary of the method: (§3)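 Uninfected host cells were exposed to test compound, and viability was read by the colorimetric MTS assay. CC₅₀ is the concentration causing a 50% decrease in cell viability.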

Human alphaherpesvirus 2 = test: Antiviral activity against HSV-2 infected in HEL cells assessed as inhibition of virus-induced cytopathogenicity; format: functional, organism-based; summary of the method: as §1
[3] = Cytotoxicity against MDCK cells assessed as reduction in cell viability by MTS assay; format: cell-based, Canis lupus familiaris; details: dog; summary of the method: as §3
Influenza A virus H3N2 = test: Antiviral activity against Influenza A virus H3N2 infected in MDCK cells assessed as inhibition of virus-induced cytopathogenicity; format: functional, organism-based
Summary of the method: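 Confluent MDCK cell cultures were infected in the presence of varying compound concentrations. Cytopathicity was recorded once complete in untreated virus-infected controls, scored visually and by MTS colorimetric assay. EC50 is the concentration that reduced virus-induced cytopathogenicity by 50%.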

Human alphaherpesvirus 3 [4] = test: Antiviral activity against Thymidine kinase-positive Varicella-zoster virus Oka infected in HEL assessed as reduction in virus plaque formation; format: functional, organism-based; details: Human alphaherpesvirus 3, strain Oka vaccine
Summary of the method: (§4)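 Confluent HEL fibroblast cultures were inoculated with 20 PFU of VZV together with varying compound concentrations. Plaque formation was recorded once complete in untreated infected controls. EC50 is the concentration that reduced viral plaque formation by 50%.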

[5] = test system: Respiratory syncytial virus; test: Antiviral activity against Respiratory syncytial virus infected in HeLa cells assessed as inhibition of virus-induced cytopathogenicity; format: functional, organism-based; summary of the method: as §1
Human alphaherpesvirus 3 [6] = test: Antiviral activity against Thymidine kinase-negative Varicella-zoster virus 07-1 infected in HEL assessed as reduction in virus plaque formation; format: functional, organism-based; details: Human alphaherpesvirus 3, 07-1; summary of the method: as §4

SMILES	IC50 (CCRF-CEM) [µM]	IC50 (L1210) [µM]	IC50 (HeLa) [µM]	other results
NC(=O)c1ncn([C@@H]2O[C@H](CO)[C@@H](O)[C@H]2O)n1 [RIBAVIRIN]				EC50 [1]: 17 µM
CCOP(=O)(CCCn1cc(Cn2c(=O)n(C(=O)c3ccccc3)c(=O)c3ccccc32)nn1)OCC				EC50 (Felid alphaherpesvirus 1): 24 µM
O=C(c1ccccc1)n1c(=O)c2ccccc2n(Cc2cn(C[C@H](OCc3ccccc3)[C@H](O)P(=O)(OCc3ccccc3)OCc3ccccc3)nn2)c1=O	4.7	4.7	5.1	EC50 (Human alphaherpesvirus 1; Human alphaherpesvirus 1, HEL): 2.9 µM; EC50 (Felid alphaherpesvirus 1): 4 µM; MCC [2]: ≥ 4 µM; EC50 (Human alphaherpesvirus 2; Human alphaherpesvirus 2, HEL): 4 µM
Cc1cn(Cc2cn(C[C@H](OCc3ccccc3)[C@@H](O)P(=O)(OCc3ccccc3)OCc3ccccc3)nn2)c(=O)[nH]c1=O	> 200	> 200	> 200	CC50 [3]: > 100 µM; MCC [3]: > 100 µM; EC50 (Influenza A virus H3N2): 20 µM
Cn1c(=O)c2c(nc(Cl)n2Cc2cn(C[C@H]3OC(C)(C)O[C@H]3[C@@H](O)P(=O)(OCc3ccccc3)OCc3ccccc3)nn2)n(C)c1=O	51	58	85	EC50 (Human alphaherpesvirus 3 [4]): 55.7 µM
O=c1cnn(Cc2cn(C[C@H](OCc3ccccc3)[C@@H](O)P(=O)(OCc3ccccc3)OCc3ccccc3)nn2)c(=O)[nH]1	71	78	64	inhibition [5]: inactive; EC50 (Human alphaherpesvirus 3 [6]): 70 µM; EC50 (Human alphaherpesvirus 3 [4]): 63.7 µM; inhibition [1]: inactive
O=C(c1ccccc1)n1c(=O)c2ccccc2n(Cc2cn(C[C@H](OCc3ccccc3)[C@@H](O)P(=O)(OCc3ccccc3)OCc3ccccc3)nn2)c1=O	4.7	4.1	7.1	inhibition [5]: inactive; inhibition [1]: inactive
O=C(c1ccccc1)n1c(=O)ccn(Cc2cn(C[C@H](OCc3ccccc3)[C@H](O)P(=O)(OCc3ccccc3)OCc3ccccc3)nn2)c1=O	21	21	57	inhibition (Human alphaherpesvirus 1): inactive; inhibition (Human alphaherpesvirus 2): inactive
O=c1ccn(Cc2cn(C[C@H](OCc3ccccc3)[C@H](O)P(=O)(OCc3ccccc3)OCc3ccccc3)nn2)c(=O)[nH]1	91	86	66	inhibition (Felid alphaherpesvirus 1): inactive
Nc1ncnc2c1ncn2Cc1cn(C[C@H](OCc2ccccc2)[C@H](O)P(=O)(OCc2ccccc2)OCc2ccccc2)nn1	76	46	80	
O=c1cnn(Cc2cn(C[C@H](OCc3ccccc3)[C@H](O)P(=O)(OCc3ccccc3)OCc3ccccc3)nn2)c(=O)[nH]1	81	71	122	
Cc1cn(Cc2cn(C[C@@H]3OC(C)(C)O[C@H]3[C@@H](O)P(=O)(OCc3ccccc3)OCc3ccccc3)nn2)c(=O)[nH]c1=O	> 200	139	107	
CC(=O)c1cn(Cc2cn(C[C@H](OCc3ccccc3)[C@@H](O)P(=O)(OCc3ccccc3)OCc3ccccc3)nn2)c2ccccc12	> 200	> 200	> 200	
Cn1c(=O)c2c(nc(Cl)n2Cc2cn(C[C@H](OCc3ccccc3)[C@@H](O)P(=O)(OCc3ccccc3)OCc3ccccc3)nn2)n(C)c1=O	27	70	> 200	
O=C(c1ccccc1)n1c(=O)ccn(Cc2cn(C[C@H](OCc3ccccc3)[C@@H](O)P(=O)(OCc3ccccc3)OCc3ccccc3)nn2)c1=O	21	26	76	EC50 ([5]; human respiratory syncytial virus): 12 µM; EC50 [1]: 9 µM
Cn1cnc2c1c(=O)n(Cc1cn(C[C@H](OCc3ccccc3)[C@@H](O)P(=O)(OCc3ccccc3)OCc3ccccc3)nn1)c(=O)n2C	82	71	78	
Cn1cnc2c1c(=O)n(Cc1cn(C[C@@H]3OC(C)(C)O[C@H]3[C@@H](O)P(=O)(OCc3ccccc3)OCc3ccccc3)nn1)c(=O)n2C	142	145	> 200	
CC(=O)Nc1ccn(Cc2cn(C[C@H]3OC(C)(C)O[C@H]3[C@@H](O)P(=O)(OCc3ccccc3)OCc3ccccc3)nn2)c(=O)n1	> 200	> 200	> 200	
O=C(c1ccccc1)n1c(=O)ccn(Cc2cn(C[C@H](O)[C@@H](O)P(=O)(O)O)nn2)c1=O	> 200	> 200	> 200	
Cc1cn(Cc2cn(C[C@H](O)[C@@H](O)P(=O)(O)O)nn2)c(=O)[nH]c1=O	> 200	> 200	> 200	
Cn1c(=O)c2c(ncn2Cc2cn(C[C@H]3OC(C)(C)O[C@H]3[C@@H](O)P(=O)(OCc3ccccc3)OCc3ccccc3)nn2)n(C)c1=O	> 200	> 200	> 200	
